Test results taken from ChEMBL document CHEMBL1149292, “A rational utilization of high-throughput screening affords selective, orally bioavailable 1-benzyl-3-carboxyazetidine sphingosine-1-phosphate-1 receptor agonists” (J Med Chem, 2004).
Calls of active or inactive are those of the source. The rule behind the calls is not given here.

Assays:
[1] = target: Sphingosine 1-phosphate receptor 5 (Homo sapiens, UniProt Q9H228); assay: Displacement of [33P]sphingosine 1 phosphate from human S1P5 receptor expressed in CHO cells; type: cell-based
Chain of Sphingosine 1-phosphate receptor 5 (Q9H228 whole entry): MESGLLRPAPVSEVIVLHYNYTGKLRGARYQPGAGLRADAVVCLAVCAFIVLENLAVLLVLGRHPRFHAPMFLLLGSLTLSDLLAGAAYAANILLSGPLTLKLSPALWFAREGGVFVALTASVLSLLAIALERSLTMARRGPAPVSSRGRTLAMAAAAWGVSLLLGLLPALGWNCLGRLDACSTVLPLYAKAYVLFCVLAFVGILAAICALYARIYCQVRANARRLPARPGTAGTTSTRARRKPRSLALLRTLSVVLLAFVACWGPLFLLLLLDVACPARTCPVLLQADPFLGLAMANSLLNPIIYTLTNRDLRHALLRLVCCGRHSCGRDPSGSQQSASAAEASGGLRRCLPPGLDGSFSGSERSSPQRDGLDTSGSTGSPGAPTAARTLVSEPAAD
Summary of the method: (§1)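 Competition binding with [33P]-labeled S1P on membranes of CHO cells stably expressing each human S1P receptor. Values are the mean of n = 3 determinations.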

[2] = target: T1, Sphingosine 1-phosphate receptor 4 (Homo sapiens, UniProt O95977); assay: Displacement of [33P]sphingosine 1 phosphate from human S1P4 receptor expressed in CHO cells; type: cell-based; summary of the method: as §1
T1 sequence (O95977 whole entry): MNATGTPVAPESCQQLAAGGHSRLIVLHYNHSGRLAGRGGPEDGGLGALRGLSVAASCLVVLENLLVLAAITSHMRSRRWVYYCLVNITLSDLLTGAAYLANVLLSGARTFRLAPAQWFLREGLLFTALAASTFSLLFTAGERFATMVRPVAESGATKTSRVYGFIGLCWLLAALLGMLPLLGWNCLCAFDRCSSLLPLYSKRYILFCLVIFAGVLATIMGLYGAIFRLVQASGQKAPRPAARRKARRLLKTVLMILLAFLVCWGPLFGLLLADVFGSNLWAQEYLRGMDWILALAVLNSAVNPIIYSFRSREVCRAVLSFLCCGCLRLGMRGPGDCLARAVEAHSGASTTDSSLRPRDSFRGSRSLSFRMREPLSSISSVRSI

[3] = target: T2, Sphingosine 1-phosphate receptor 3 (Homo sapiens, UniProt Q99500); assay: Displacement of [33P]sphingosine 1 phosphate from human S1P3 receptor expressed in CHO cells; type: cell-based
T2 sequence (Q99500 whole entry): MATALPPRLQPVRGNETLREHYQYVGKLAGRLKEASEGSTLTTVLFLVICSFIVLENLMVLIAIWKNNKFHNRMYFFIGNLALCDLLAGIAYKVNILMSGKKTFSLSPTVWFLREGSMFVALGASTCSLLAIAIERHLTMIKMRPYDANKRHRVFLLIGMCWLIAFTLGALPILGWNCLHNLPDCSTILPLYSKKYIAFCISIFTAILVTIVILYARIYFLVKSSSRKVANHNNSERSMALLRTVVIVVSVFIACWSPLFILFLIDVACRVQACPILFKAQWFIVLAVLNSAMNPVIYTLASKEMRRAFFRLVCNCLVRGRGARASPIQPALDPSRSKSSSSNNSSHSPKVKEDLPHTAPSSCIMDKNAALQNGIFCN

[4] = target: T3, Sphingosine 1-phosphate receptor 1 (Homo sapiens, UniProt P21453); assay: Displacement of [33P]sphingosine 1 phosphate from human S1P1 receptor expressed in CHO cells; type: cell-based
T3 sequence (P21453 whole entry): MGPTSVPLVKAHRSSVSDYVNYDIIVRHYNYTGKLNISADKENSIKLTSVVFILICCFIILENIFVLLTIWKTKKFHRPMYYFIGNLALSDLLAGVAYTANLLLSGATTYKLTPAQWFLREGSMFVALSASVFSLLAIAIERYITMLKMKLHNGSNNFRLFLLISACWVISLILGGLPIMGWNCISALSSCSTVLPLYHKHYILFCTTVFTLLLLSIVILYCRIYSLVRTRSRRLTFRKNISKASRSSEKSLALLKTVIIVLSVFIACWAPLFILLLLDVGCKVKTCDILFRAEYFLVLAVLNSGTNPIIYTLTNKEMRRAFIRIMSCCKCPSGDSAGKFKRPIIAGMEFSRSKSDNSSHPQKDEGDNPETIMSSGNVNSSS

[5] = target: T3, Sphingosine 1-phosphate receptor 1; assay: Activity at human S1P1 receptor expressed in CHO cells by [35S]GTPgammaS binding assay; type: functional, cell-based
Summary of the method: (§2)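 Agonism measured as ligand-induced [35S]-GTPγS binding to membranes of CHO cells stably expressing the human S1P receptor.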

[6] = target: Sphingosine 1-phosphate receptor 2 (Homo sapiens, UniProt O95136); assay: Displacement of [33P]sphingosine 1 phosphate from human S1P2 receptor expressed in CHO cells; type: cell-based
Chain of Sphingosine 1-phosphate receptor 2 (O95136 whole entry): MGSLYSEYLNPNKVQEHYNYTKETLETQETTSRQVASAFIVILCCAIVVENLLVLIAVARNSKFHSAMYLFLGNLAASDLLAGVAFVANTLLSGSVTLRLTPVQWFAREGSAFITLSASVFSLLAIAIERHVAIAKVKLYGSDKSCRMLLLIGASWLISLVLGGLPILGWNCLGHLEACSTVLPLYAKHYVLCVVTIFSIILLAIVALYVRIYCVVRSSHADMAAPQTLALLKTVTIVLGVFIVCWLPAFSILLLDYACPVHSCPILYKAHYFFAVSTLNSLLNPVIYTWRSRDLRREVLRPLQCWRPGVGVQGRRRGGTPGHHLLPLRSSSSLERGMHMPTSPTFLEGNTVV

Mus musculus = assay: Decrease in peripheral blood lymphocytes in po dosed mouse after 3 hrs; type: functional
Summary of the method: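 Compound given orally to mice. Peripheral blood lymphocyte counts taken 3 h after dosing, expressed as average percent decrease in n = 3 animals versus controls (n = 3). ED50 from dose-titration.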

[7] = Bioavailability in rat at 2 mg/kg, po and 1 mg/kg, iv; type: ADME, organism-based; conditions: in vivo
Summary of the method: (§3)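 Rat PK at 2.0 mpk po and 1.0 mpk iv. Plasma compound levels measured.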

[8] = target: T2, Sphingosine 1-phosphate receptor 3; assay: Activity at human S1P3 receptor expressed in CHO cells by [35S]GTP-gamma-S binding assay; type: functional, cell-based; summary of the method: as §2
[9] = Plasma clearance in rat at 2 mg/kg, po and 1 mg/kg, iv; type: ADME, organism-based; summary of the method: as §3
[10] = Volume of distribution at steady state in rat at 2 mg/kg, po and 1 mg/kg, iv; type: ADME, organism-based; conditions: in vivo, read-out: Vdss
[11] = Cmax in rat at 2 mg/kg, po and 1 mg/kg, iv; type: ADME, organism-based; conditions: in vivo; summary of the method: as §3
[12] = Half life in rat at 2 mg/kg, po and 1 mg/kg, iv; type: ADME, organism-based; conditions: in vivo; summary of the method: as §3
[13] = Oral bioavailability in rat; type: ADME, organism-based; conditions: in vivo
[14] = Half life in rat; type: ADME, organism-based; conditions: in vivo
[15] = Bioavailability in Beagle dog at 1 mg/kg, po and 0.5 mg/kg, iv; type: ADME, organism-based, Canis lupus familiaris; conditions: in vivo
Summary of the method: (§4)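 Single-dose PK at 1.0 mpk po and 0.5 mpk iv. Plasma compound levels measured.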

[16] = Half life in Beagle dog at 1 mg/kg, po and 0.5 mg/kg, iv; conditions: in vivo
[17] = Volume of distribution at steady state in Beagle dog at 1 mg/kg, po and 0.5 mg/kg, iv; type: ADME, organism-based, Canis lupus familiaris; conditions: in vivo, read-out: Vdss
[18] = Half life in rhesus monkey at 1 mg/kg, po and 0.5 mg/kg, iv; conditions: in vivo
[19] = Volume of distribution at steady state in rhesus monkey at 1 mg/kg, po and 0.5 mg/kg, iv; type: ADME, organism-based, Macaca mulatta; conditions: in vivo, read-out: Vdss
[20] = Cmax in rhesus monkey at 1 mg/kg, po and 0.5 mg/kg, iv; type: ADME, organism-based, Macaca mulatta; conditions: in vivo; summary of the method: as §4
[21] = Plasma clearance in rhesus monkey at 1 mg/kg, po and 0.5 mg/kg, iv; type: ADME, organism-based, Macaca mulatta; summary of the method: as §4
Canis familiaris [22] = assay: Maximal decrease in peripheral blood lymphocyte in Beagle dog at 1 mg/kg, po after 24 hrs; type: functional, organism-based; set-up: dose 1 mg/kg; conditions: Canis lupus familiaris
Summary of the method: (§5)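 Complete blood counts run alongside plasma concentrations after a single 1.0 mpk oral dose in beagle dog or rhesus monkey. Lymphocyte counts followed over time, with PBL lowering assessed at 24 h postdose.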

Canis familiaris [23] = assay: Plasma clearance in Beagle dog at 1 mg/kg, po and 0.5 mg/kg, iv; type: ADME, organism-based, Canis lupus familiaris; conditions: in vivo; summary of the method: as §4
[24] = Bioavailability in rhesus monkey at 1 mg/kg, po and 0.5 mg/kg, iv; type: ADME, organism-based, Macaca mulatta; conditions: in vivo; summary of the method: as §4
Canis familiaris [25] = assay: Cmax in Beagle dog at 1 mg/kg, po and 0.5 mg/kg, iv; type: ADME, organism-based, Canis lupus familiaris; conditions: in vivo; summary of the method: as §4
Rhesus monkey = assay: Maximal decrease in peripheral blood lymphocyte in rhesus monkey at 1 mg/kg, po after 24 hrs; type: functional, organism-based; set-up: dose 1 mg/kg; conditions: Macaca mulatta; summary of the method: as §5

| SMILES | IC50 [1] | IC50 [2] | IC50 [3] | IC50 [4] | EC50 [5] | IC50 [6] [nM] | ED50 (Mus musculus) [mg/kg] | other results |
| --- | --- | --- | --- | --- | --- | --- | --- | --- |
| O=C(O)C1CN(Cc2cc(Cl)c(OCc3cc(-c4ccccc4)c(C(F)(F)F)s3)c(Cl)c2)C1 | 33 nM (antagonist) | 640 nM (antagonist) | > 10000 nM | 7.5 nM (antagonist) | 2.7 nM (agonist) | > 10000 | – | – |
| CCCCCCCCc1ccc(CCC(N)(CO)CO)cc1 [FINGOLIMOD] | 2100 nM (antagonist) | > 10000 nM | > 10000 nM | – | – | > 10000 | 0.15 | – |
| FC(F)(F)c1sc(-c2nc(-c3ccccc3)no2)cc1-c1ccccc1 | > 10000 nM | > 10000 nM | > 10000 nM | 25 nM (antagonist) | – | > 10000 | – | – |
| CCCCCCCCOc1c(Br)cc(CNCCCP(=O)(O)O)cc1OC | – | 80 nM (antagonist) | – | – | – | – | – | – |
| CCc1cc(CN2CC(C(=O)O)C2)ccc1OCc1cc(-c2ccccc2)c(C(F)(F)F)s1 | 10 nM (antagonist) | > 10000 nM | 4300 nM (antagonist) | 3.5 nM (antagonist) | 1.4 nM (agonist) | > 10000 | – | – |
| CCCCCCCCCc1ccc(CN2CC(C(=O)O)C2)cc1 | 11 nM (antagonist) | 5400 nM (antagonist) | 4900 nM (antagonist) | 18 nM (antagonist) | – | > 10000 | 5.2 | bioavailability [13]: > 70%; half-life [14]: 1.4 h |
| Cc1cc(CN2CC(C(=O)O)C2)ccc1OCc1cc(-c2ccccc2)c(C(F)(F)F)s1 | 13 nM (antagonist) | 1500 nM (antagonist) | 7500 nM (antagonist) | 1.8 nM (antagonist) | 0.8 nM (agonist) | > 10000 | 0.18 | bioavailability [15]: 100%; half-life [16]: 22.3 h; Vd [17]: 0.9 L/kg; bioavailability [7]: 88%; half-life [18]: 12.6 h; Vd [19]: 1.2 L/kg; Cmax [20]: 1800 nM; clearance [21]: 1.3 mL/min/kg; Activity (Canis familiaris [22]): Active; clearance (Canis familiaris [23]): 0.5 mL/min/kg; clearance [9]: 8.2 mL/min/kg; bioavailability [24]: 96%; Vd [10]: 5.7 L/kg; Cmax [11]: 500 nM; Cmax (Canis familiaris [25]): 3200 nM; Activity (Rhesus monkey): Active; half-life [12]: 8.9 h |
| O=C(O)C1CCN(Cc2ccc(OCc3cc(-c4ccccc4)c(C(F)(F)F)s3)cc2)C1 (stereo unspecified) | 120 nM (antagonist) | 790 nM (antagonist) | 1000 nM (antagonist) | 4.3 nM (antagonist) | 2.4 nM (agonist) | > 10000 | – | – |
| CCCCCCCCCCCCC/C=C/[C@@H](O)[C@@H](N)COP(=O)(O)O | – | 34 nM (antagonist) | 0.26 nM (antagonist) | 0.67 nM (antagonist) | – | – | – | – |
| COc1cc(CN2CC(C(=O)O)C2)ccc1OCc1cc(-c2ccccc2)c(C(F)(F)F)s1 | 77 nM (antagonist) | 2800 nM (antagonist) | > 10000 nM | 33 nM (antagonist) | 47 nM (agonist) | > 10000 | – | – |

Now from value to molecule, other results behind:

| IC50 [1] | IC50 [2] | IC50 [3] | IC50 [4] | EC50 [5] | IC50 [6] [nM] | SMILES | ED50 (Mus musculus) [mg/kg] | other results |
| --- | --- | --- | --- | --- | --- | --- | --- | --- |
| 6.3 nM (antagonist) | 45 nM (antagonist) | 220 nM (antagonist) | 6.9 nM (antagonist) | – | > 10000 | CCCCCCCCCc1ccc(CN2CCC(P(=O)(O)O)C2)cc1 (stereo unspecified) | – | – |
| 12 nM (antagonist) | 120 nM (antagonist) | 10000 nM | 4 nM (antagonist) | 1.3 nM (agonist) | > 10000 | Cc1cc(CN2CC(C(=O)O)C2)cc(C)c1OCc1cc(-c2ccccc2)c(C(F)(F)F)s1 | – | – |
| 21 nM (antagonist) | 340 nM (antagonist) | > 10000 nM | 7.7 nM (antagonist) | 5.9 nM (agonist) | > 10000 | O=C(O)C1CN(Cc2ccc(OCc3cc(-c4ccccc4)c(C(F)(F)F)s3)c(C(F)(F)F)c2)C1 | – | – |
| 4600 nM (antagonist) | > 10000 nM | > 10000 nM | – | – | > 10000 | FC(F)(F)c1cccc(-c2noc(-c3cc(-c4ccccc4)c(C(F)(F)F)s3)n2)c1 | – | – |
| > 10000 nM | > 10000 nM | > 10000 nM | 78 nM (antagonist) | – | > 10000 | FC(F)(F)c1sc(-c2nc(-c3ccc(Cl)cc3Cl)no2)cc1-c1ccccc1 | – | – |
| 16 nM (antagonist) | 10000 nM | 1000 nM (antagonist) | 8.3 nM (antagonist) | 0.2 nM (agonist) | > 10000 | O=C(O)C1CN(Cc2ccc(-c3noc(-c4cc(-c5ccccc5)c(C(F)(F)F)s4)n3)cc2)C1 | 0.07 | bioavailability [7]: 64%; EC50 [8]: 17 nM (agonist); clearance [9]: 2.2 mL/min/kg; Vd [10]: 1.9 L/kg; Cmax [11]: 1300 nM; half-life [12]: 10.5 h |
| 29 nM (antagonist) | 2500 nM (antagonist) | 2100 nM (antagonist) | 20 nM (antagonist) | – | > 10000 | CCCCCCCCCc1ccc(CN2CCC(C(=O)O)C2)cc1 (stereo unspecified) | 23 | bioavailability [13]: > 70%; half-life [14]: 0.9 h |
| 53 nM (antagonist) | 2400 nM (antagonist) | > 10000 nM | 13 nM (antagonist) | 3.3 nM (agonist) | > 10000 | O=C(O)C1CN(Cc2ccc(OCc3cc(-c4ccccc4)c(C(F)(F)F)s3)c(Br)c2)C1 | – | – |
| 41 nM (antagonist) | 2700 nM (antagonist) | 2100 nM (antagonist) | 2.7 nM (antagonist) | 1.3 nM (agonist) | > 10000 | O=C(O)C1CN(Cc2ccc(OCc3cc(-c4ccccc4)c(C(F)(F)F)s3)c(F)c2)C1 | – | – |
| 18 nM (antagonist) | 1300 nM (antagonist) | 2000 nM (antagonist) | 3.2 nM (antagonist) | 1.4 nM (agonist) | > 10000 | O=C(O)C1CN(Cc2ccc(OCc3cc(-c4ccccc4)c(C(F)(F)F)s3)c(Cl)c2)C1 | 0.54 | bioavailability [7]: 62%; clearance [9]: 8.2 mL/min/kg; Vd [10]: 3.8 L/kg; Cmax [11]: 500 nM; half-life [12]: 7 h |
